Measured values taken from ChEMBL document CHEMBL4270548, “Discovery of a potent glucokinase activator with a favorable liver and pancreas distribution pattern for the treatment of type 2 diabetes mellitus” (Eur J Med Chem, 2018).

Experiments:
[1] = target: Voltage-gated inwardly rectifying potassium channel KCNH2 (Homo sapiens, UniProt Q12809); assay: Inhibition of human ERG expressed in HEK293 cells at -80 holding potential by whole patch clamp assay; type: cell-based
In short: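 Whole-cell patch clamp on HEK293 stably expressing hERG, perfused at 26.0 ± 2.0 °C. Holding potential −80 mV. Steps to −40 to +20 mV for 1.5 s, then −50 mV for 1.5 s, repeated every 15 s. Concentrations 3–300 µM, 0.1% DMSO vehicle, E-4031 positive control.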

[2] = Cytotoxicity against CHOK1 cells assessed as reduction in cell viability after 24 hrs by WST1 assay; type: cell-based, Cricetulus griseus; settings: chinese hamster, CHO-K1 cells
In short: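 CHO-K1 cells plated at 6000/well in Ham's F12K with 2% FBS and 1 mM L-glutamine plus antibiotics, incubated overnight at 37 °C, 5% CO2. Exposed 24 h to compound at 1–100 µM final, with 1% DMSO vehicle and benzbromarone positive control. Viability read by WST-1.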

[3] = Cytotoxicity against rat primary hepatocytes assessed as reduction in cell viability after 24 hrs by AlamarBlue assay; type: cell-based, Hepatocyte
In short: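 Hepatocytes isolated from male SD rats (7 weeks) by two-step collagenase perfusion. Seeded at 2–3×10^4/well on collagen in modified WE medium with 10% FBS, dexamethasone and insulin, switched to serum-free medium at 4 h. At 20–24 h exposed 24 h to 1–100 µM final, 1% DMSO vehicle. Viability read by alamarBlue.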

[4] = Cmax in ICR mouse at 10 mg/kg, po administered as single dose by LC/MS/MS analysis; type: ADME, organism-based; set-up: dose 10 mg/kg, route oral; settings: in vivo
In short: (§1)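 Male ICR mice (8 weeks) fasted overnight and fed 7 h post-dose. Dosing was either a single IV dose of 2 mg/kg in saline or a single oral dose of 10 mg/kg in 0.5 w/v% MC. Orbital plexus blood was taken under anesthesia at serial times to 24 h. Plasma was extracted with acetonitrile/methanol plus internal standard and quantified by LC/MS/MS.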

[5] = Tmax in ICR mouse at 10 mg/kg, po administered as single dose by LC/MS/MS analysis; type: ADME, organism-based; settings: in vivo; in short: as §1
[6] = AUC (0 to infinity) in ICR mouse at 2 mg/kg, iv administered as single dose by LC/MS/MS analysis; type: ADME, organism-based; set-up: dose 2 mg/kg, route intravenous, time infinity; settings: in vivo; in short: as §1
[7] = AUC (0 to infinity) in ICR mouse at 10 mg/kg, po administered as single dose by LC/MS/MS analysis; type: ADME, organism-based; set-up: dose 10 mg/kg, route oral, time infinity; settings: in vivo; in short: as §1
[8] = Clearance in ICR mouse plasma at 2 mg/kg, iv administered as single dose by LC/MS/MS analysis; type: ADME, organism-based; in short: as §1
[9] = Volume of distribution at steady state in ICR mouse at 2 mg/kg, iv administered as single dose by LC/MS/MS analysis; type: ADME, organism-based; settings: in vivo, read-out: Vdss; in short: as §1
[10] = Primary phase half life in ICR mouse at 2 mg/kg, iv administered as single dose by LC/MS/MS analysis; type: ADME, organism-based; settings: in vivo, read-out: alphat1/2 (converted); in short: as §1
[11] = Terminal half life in ICR mouse at 2 mg/kg, iv administered as single dose by LC/MS/MS analysis; type: ADME, organism-based; settings: in vivo, read-out: beta t1/2 (converted); in short: as §1
[12] = Terminal half life in ICR mouse at 10 mg/kg, po administered as single dose by LC/MS/MS analysis; type: ADME, organism-based; settings: in vivo, read-out: beta t1/2 (converted); in short: as §1
[13] = Oral bioavailability in ICR mouse at 10 mg/kg administered as single dose by LC/MS/MS analysis; type: ADME, organism-based; settings: in vivo; in short: as §1
Mus musculus [14] = assay: Toxicity in C57BL/6J mouse assessed as hypoglycemia at <100 mg/kg, po measured up to 300 mins by glucometric method; type: organism-based; settings: in vivo, 5 h
In short: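 Male C57BL/6J mice (8 weeks) fasted 2 h and dosed orally at time 0 (n = 8/group). Tail vein glucose measured by glucometer at 0, 60, 120, 180, 240 and 300 min. Hypoglycemia defined as plasma glucose < 60 mg/dL. Mean ± SEM, Dunnett's test.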

[15] = AUC (0 to 1.5 hrs) in C57BL/6J mouse liver at 10 mg/kg, po administered as single dose by LC/MS/MS analysis; type: ADME, organism-based; set-up: time < 1.5 hr, dose 10 mg/kg, route oral; settings: in vivo
Mus musculus [16] = assay: Toxicity in ob/ob mouse assessed as effect on hepatic tryglyceride level at 10 to 30 mg/kg, po bid administered for 28 days measured up to post last dose; type: organism-based; settings: in vivo, 672 h
In short: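 Male ob/ob mice (9 weeks) dosed orally twice daily for 4 weeks, vehicle 0.5% MC. Plasma glucose measured by portable glucometer at 2 and 4 weeks. Liver TG assessed at the end of treatment. Mean ± SEM (n = 10), Dunnett's test versus vehicle.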

[17] = AUC (0 to 1.5 hrs) in C57BL/6J mouse plasma at 10 mg/kg, po administered as single dose by LC/MS/MS analysis; type: ADME, organism-based; set-up: time < 1.5 hr, dose 10 mg/kg, route oral
[18] = AUC (0 to 1.5 hrs) in C57BL/6J mouse plasma at 30 mg/kg, po administered as single dose by LC/MS/MS analysis; type: ADME, organism-based; set-up: dose 30 mg/kg, time < 1.5 hr, route oral
[19] = AUC (0 to 1.5 hrs) in C57BL/6J mouse plasma at 100 mg/kg, po administered as single dose by LC/MS/MS analysis; type: ADME, organism-based; set-up: time < 1.5 hr, dose 100 mg/kg, route oral
In short: (§2)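 Overnight-fasted male C57BL/6J mice (8 weeks) given a single oral dose (10, 30 or 100 mg/kg) in 0.1 w/v% Tween80 / 0.5 w/v% MC. Plasma taken via postcaval vein, liver and pancreas dissected and homogenized at 0.5, 1 and 1.5 h. LC/MS/MS with internal standard after acetonitrile/methanol extraction. AUC0-1.5h by trapezoidal rule, mean ± SD (n = 3). Kp = AUCtissue/AUCplasma. L/P = AUCliver/AUCpancreas.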

[20] = AUC (0 to 1.5 hrs) in C57BL/6J mouse liver at 30 mg/kg, po administered as single dose by LC/MS/MS analysis; type: ADME, organism-based; set-up: dose 30 mg/kg, time < 1.5 hr, route oral; settings: in vivo
[21] = AUC (0 to 1.5 hrs) in C57BL/6J mouse liver at 100 mg/kg, po administered as single dose by LC/MS/MS analysis; type: ADME, organism-based; set-up: time < 1.5 hr, dose 100 mg/kg, route oral; settings: in vivo; in short: as §2
[22] = AUC (0 to 1.5 hrs) in C57BL/6J mouse pancreas at 10 mg/kg, po administered as single dose by LC/MS/MS analysis; type: ADME, organism-based; set-up: dose 10 mg/kg, time < 1.5 hr, route oral; settings: in vivo
[23] = AUC (0 to 1.5 hrs) in C57BL/6J mouse pancreas at 30 mg/kg, po administered as single dose by LC/MS/MS analysis; type: ADME, organism-based; set-up: time < 1.5 hr, dose 30 mg/kg, route oral; settings: in vivo
[24] = AUC (0 to 1.5 hrs) in C57BL/6J mouse pancreas at 100 mg/kg, po administered as single dose by LC/MS/MS analysis; type: ADME, organism-based; set-up: time < 1.5 hr, dose 100 mg/kg, route oral; settings: in vivo; in short: as §2
[25] = Ratio of AUC (0 to 1.5 hrs) in C57BL/6J mouse liver to plasma at 10 mg/kg, po administered as single dose by LC/MS/MS analysis; type: ADME, organism-based; settings: liver and plasma, read-out: Ratio AUC
[26] = Ratio of AUC (0 to 1.5 hrs) in C57BL/6J mouse liver to plasma at 30 mg/kg, po administered as single dose by LC/MS/MS analysis; type: ADME, organism-based; settings: liver and plasma, read-out: Ratio AUC
[27] = Ratio of AUC (0 to 1.5 hrs) in C57BL/6J mouse liver to plasma at 100 mg/kg, po administered as single dose by LC/MS/MS analysis; type: ADME, organism-based; settings: liver and plasma, read-out: Ratio AUC; in short: as §2
[28] = Ratio of AUC (0 to 1.5 hrs) in C57BL/6J mouse pancreas to plasma at 10 mg/kg, po administered as single dose by LC/MS/MS analysis; type: ADME, organism-based; settings: pancreas and plasma, read-out: Ratio AUC
[29] = Ratio of AUC (0 to 1.5 hrs) in C57BL/6J mouse pancreas to plasma at 30 mg/kg, po administered as single dose by LC/MS/MS analysis; type: ADME, organism-based; settings: pancreas and plasma, read-out: Ratio AUC
[30] = Ratio of AUC (0 to 1.5 hrs) in C57BL/6J mouse pancreas to plasma at 100 mg/kg, po administered as single dose by LC/MS/MS analysis; type: ADME, organism-based; settings: pancreas and plasma, read-out: Ratio AUC; in short: as §2
[31] = Ratio of AUC (0 to 1.5 hrs) in C57BL/6J mouse liver to pancreas at 10 mg/kg, po administered as single dose by LC/MS/MS analysis; type: ADME, organism-based; settings: in vivo
[32] = Ratio of AUC (0 to 1.5 hrs) in C57BL/6J mouse liver to pancreas at 30 mg/kg, po administered as single dose by LC/MS/MS analysis; type: ADME, organism-based; settings: in vivo
[33] = Ratio of AUC (0 to 1.5 hrs) in C57BL/6J mouse liver to pancreas at 100 mg/kg, po administered as single dose by LC/MS/MS analysis; type: ADME, organism-based; settings: in vivo; in short: as §2

Chain of Voltage-gated inwardly rectifying potassium channel KCNH2 (Q12809 whole entry, the tested form may be a part): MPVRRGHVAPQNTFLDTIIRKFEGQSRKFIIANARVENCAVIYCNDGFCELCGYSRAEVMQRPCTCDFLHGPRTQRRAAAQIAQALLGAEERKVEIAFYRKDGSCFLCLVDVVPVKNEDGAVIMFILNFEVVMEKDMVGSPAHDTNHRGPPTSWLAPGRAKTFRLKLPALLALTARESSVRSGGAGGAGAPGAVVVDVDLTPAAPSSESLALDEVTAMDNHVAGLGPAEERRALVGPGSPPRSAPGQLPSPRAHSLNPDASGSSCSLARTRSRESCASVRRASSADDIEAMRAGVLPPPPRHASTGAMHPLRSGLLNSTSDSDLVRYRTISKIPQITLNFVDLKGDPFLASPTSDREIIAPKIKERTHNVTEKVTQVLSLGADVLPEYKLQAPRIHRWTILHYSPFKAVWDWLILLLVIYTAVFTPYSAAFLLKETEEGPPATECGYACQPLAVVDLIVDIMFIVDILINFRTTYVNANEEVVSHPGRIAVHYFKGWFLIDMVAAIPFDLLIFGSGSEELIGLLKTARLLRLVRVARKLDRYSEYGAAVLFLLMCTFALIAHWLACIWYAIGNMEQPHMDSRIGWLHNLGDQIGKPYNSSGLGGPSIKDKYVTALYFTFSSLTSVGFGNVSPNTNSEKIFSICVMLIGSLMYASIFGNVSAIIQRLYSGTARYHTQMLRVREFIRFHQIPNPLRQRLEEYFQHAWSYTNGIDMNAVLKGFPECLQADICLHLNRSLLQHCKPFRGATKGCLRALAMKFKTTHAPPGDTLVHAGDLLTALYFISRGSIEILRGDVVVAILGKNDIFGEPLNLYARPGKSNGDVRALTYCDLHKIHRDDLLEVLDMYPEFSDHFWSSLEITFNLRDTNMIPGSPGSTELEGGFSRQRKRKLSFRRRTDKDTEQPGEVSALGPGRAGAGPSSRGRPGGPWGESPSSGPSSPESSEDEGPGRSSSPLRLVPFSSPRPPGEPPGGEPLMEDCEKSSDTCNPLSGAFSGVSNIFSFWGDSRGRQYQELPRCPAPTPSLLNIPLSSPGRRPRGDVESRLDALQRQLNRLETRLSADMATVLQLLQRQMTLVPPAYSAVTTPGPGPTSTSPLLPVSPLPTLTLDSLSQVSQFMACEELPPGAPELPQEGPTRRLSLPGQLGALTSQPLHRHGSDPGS

For `CCN(CC(=O)O)CC(=O)N1CCC[C@H]1c1cc(C(=O)Nc2ncc(F)s2)c(C)s1`, the IC50 [1] was > 300 µM, the CC50 at 24 h [2] was > 100 µM and the CC50 at 24 h [3] was > 100 µM. It also gave a Cmax [4] of 3020 ng/mL, a Tmax [5] of 0.25 h and an AUC(0-inf) [6] of 8580 ng·h/mL. For the same compound, the AUC(0-inf) [7] was 8600 ng·h/mL, the clearance [8] was 3.88 mL/min/kg and the Vd [9] was 0.31 L/kg. It also gave a half-life [10] of 0.47 h, a half-life [11] of 1.6 h and a half-life [12] of 2 h. The bioavailability [13] was 20%, the Activity (Mus musculus [14]) was “Non-Toxic” and the AUC [15] was 8910 ng·h/g. For the same compound, the Activity (Mus musculus [16]) was “Non-Toxic”, the AUC(0-t) at 1.5 h [17] was 6750 ng·h/mL and the AUC(0-t) at 1.5 h [18] was 17700 ng·h/mL. The AUC(0-t) at 1.5 h [19] was 86900 ng·h/mL, the AUC [20] was 32300 ng·h/g and the AUC [21] was 148000 ng·h/g. The AUC [22] was 433 ng·h/g, the AUC [23] was 1430 ng·h/g and the AUC [24] was 10500 ng·h/g. It also gave a Kp [25] of 1.3, a Kp [26] of 1.6 and a Kp [27] of 1.7. It also gave a Kp [28] of 0.064, a Kp [29] of 0.081 and a Kp [30] of 0.12. The “Ratio AUC” value [31] was 20.6, the “Ratio AUC” value [32] was 22.5 and the “Ratio AUC” value [33] was 14.
